{"source": "ChEMBL document CHEMBL1122835", "about": "“Synthesis and pharmacology of the potent angiotensin-converting enzyme inhibitor N-[1(S)-(ethoxycarbonyl)-3-phenylpropyl]-(S)-alanyl-(S)-pyroglutamic acid” (J Med Chem, 1985)", "key": {"Rattus norvegicus [1]": {"system": "Rattus norvegicus", "test": "Change in heart rate was determined at a dose 10 mg/kg", "format": "functional", "how_it_was_run": "(§1)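 Male SHR, 13 weeks old, given HCTZ 25 mg/kg po in 0.25% methylcellulose daily for 3 days. Drug given orally in water (5 mL/kg) 1 h after the third dose. Tail-cuff systolic pressure and pulse-count heart rate taken 1.5 h later after 20 min warming at 38 °C. ANOVA with Duncan's test; ED30 by linear regression.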"}, "Rattus norvegicus [2]": {"system": "Rattus norvegicus", "test": "Decrease in systolic blood pressure of Spontaneous Hypertensive Rats (SHR) pretreated with hydrochlorothiazide upon oral administration at 10 mm/kg", "format": "functional, Artery", "how_it_was_run": "as §1"}, "Rattus norvegicus [3]": {"system": "Rattus norvegicus", "test": "Effect on vasopressor response caused by angiotensin I (AI) in anesthetized normotensive rat, administered intravenously at dose 0.030 mg/kg", "format": "functional", "conditions": "dose 0.03 mg/kg; route intravenous", "how_it_was_run": "(§2)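 Male Charles River CD rats, 380–500 g, anesthetized with pentobarbital Na 15 mg/kg plus barbital 220 mg/kg ip, held at 37 °C. Femoral artery pressure recorded. AI 0.3 μg/kg and AII 0.1 μg/kg given iv as challenges. Cumulative iv drug in saline, 0.01–0.81 mg/kg, each dose followed by AI/AII challenges at 5-min intervals. ED50 = 50% change from control response, by linear regression.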"}, "Rattus norvegicus [4]": {"system": "Rattus norvegicus", "test": "Percent change was determined in bradykinin depressor response in anesthetized normotensive rat, administered intravenously at dose 0.090 mg/kg", "format": "functional", "conditions": "dose 0.09 mg/kg; route intravenous", "how_it_was_run": "(§3)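 Male Charles River CD rats (380–500 g), pentobarbital Na 15 mg/kg plus barbital 220 mg/kg ip, tracheotomized, femoral artery/vein cannulated, kept at 37 °C. Control bradykinin 1 μg/kg iv depressor response, separate from angiotensin tests; drug iv in 0.9% saline (1 mL/kg, free base) 10 min later, Bk 5 min after each cumulative dose (0.0033–0.27 mg/kg). Maximum fall in arterial pressure versus control response; N = 8.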"}, "Canis familiaris [5]": {"system": "Canis familiaris", "test": "Effect on pressor response of angiotensin II in conscious dog at 60-65 min, dose 2 mg/kg administered orally", "format": "functional, Canis lupus familiaris", "conditions": "route oral", "how_it_was_run": "(§4)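 Conscious fasted mongrel dogs of both sexes, 6.8–15.3 kg, with femoral cannulas. Drug given orally in 0.25% methylcellulose with 3% glycerin (2 mL/kg), n = 4 per dose. AI 0.3, AII 0.1 and NE 1 μg/kg iv challenges. The second pre-dose set served as control; response measured at 60–65 min post-dose.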"}, "Rattus norvegicus [6]": {"system": "Rattus norvegicus", "test": "Activity against the bradykinin Response in anesthetized normotensive rat, administered intravenously at dose 0.0033 mg/kg", "format": "functional", "conditions": "route intravenous", "how_it_was_run": "(§5)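 Anesthetized (pentobarbital/barbital ip) male Charles River CD rats, 380–500 g, kept at 37 °C. Femoral artery blood pressure recorded. Control depressor response to bradykinin 1 μg/kg iv, then cumulative iv drug in 0.9% saline (1 mL/kg), 0.0033–0.27 mg/kg. Bk challenge 5 min after each dose. ED50 = dose giving a 50% change from control, by linear regression; N = 8.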"}, "Canis familiaris [7]": {"system": "Canis familiaris", "test": "Effect on pressor response of angiotensin I in anesthetized dog, dose 0.3 mg/kg administered intravenously", "format": "functional, Canis lupus familiaris", "conditions": "route intravenous", "how_it_was_run": "(§6)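 Mongrel dogs, 7.3–15.5 kg, anesthetized with barbital/pentobarbital iv, tracheotomized and vagotomized, n = 4. Cumulative iv doses in saline (0.2 mL/kg) spaced 30 min apart. AI and AII 1 μg/kg iv challenges given after each dose; the second pre-dose set served as control.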"}, "Canis familiaris [8]": {"system": "Canis familiaris", "test": "Effect on pressor response of angiotensin II in anesthetized dog, dose 0.3 mg/kg administered intravenously", "format": "functional, Canis lupus familiaris", "conditions": "route intravenous", "how_it_was_run": "as §6"}, "Rattus norvegicus [9]": {"system": "Rattus norvegicus", "test": "Percent change was determined in bradykinin depressor response in anesthetized normotensive rat, administered intravenously at dose 0.010 mg/kg", "format": "functional", "conditions": "dose 0.01 mg/kg; route intravenous", "how_it_was_run": "as §3"}, "Rattus norvegicus [10]": {"system": "Rattus norvegicus", "test": "Decrease in systolic blood pressure of Spontaneous Hypertensive Rats (SHR) pretreated with hydrochlorothiazide upon oral administration at 30 mm/kg", "format": "functional, Artery", "how_it_was_run": "as §1"}, "Canis familiaris [11]": {"system": "Canis familiaris", "test": "Effect on pressor response of angiotensin I in anesthetized dog, dose 0.9 mg/kg administered intravenously", "format": "functional, Canis lupus familiaris", "conditions": "route intravenous", "how_it_was_run": "as §6"}, "Rattus norvegicus [12]": {"system": "Rattus norvegicus", "test": "Percent change was determined in bradykinin depressor response in anesthetized normotensive rat, administered intravenously at dose 0.0033 mg/kg", "format": "functional", "conditions": "route intravenous", "how_it_was_run": "as §5"}, "Rattus norvegicus [13]": {"system": "Rattus norvegicus", "test": "Effective dose to produce ACE inhibition in rat, administered intravenously", "format": "functional", "conditions": "iv", "how_it_was_run": "as §2"}, "Rattus norvegicus [14]": {"system": "Rattus norvegicus", "test": "Change in heart rate was determined in renal hypertensive rat, administered orally at a dose 100 mg/kg", "format": "functional", "conditions": "route oral", "how_it_was_run": "(§7)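 Renal hypertensive rats were prepared by clipping the left renal artery (0.22-mm clip) in 4-week-old male CD rats and held 6 weeks. Overnight-fasted rats were dosed orally with aqueous solution (5 mL/kg), water as control. Tail-cuff systolic pressure and heart rate measured 2 h post-dose. ANOVA with Duncan's test; ED30 by linear regression.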"}, "Rattus norvegicus [15]": {"system": "Rattus norvegicus", "test": "Percent decrease in angiotensin I pressor response was measured in rat, administered intravenously at dose 0.27 mg/kg", "format": "functional", "conditions": "route intravenous", "how_it_was_run": "(§8)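 Anesthetized (pentobarbital Na 15 mg/kg + barbital 220 mg/kg ip), tracheotomized male Charles River CD rats, 380–500 g, femoral cannulas, heated board at 37 °C. Control pressor responses to angiotensin I 0.3 μg/kg then angiotensin II 0.1 μg/kg iv; drug iv in 0.9% saline (free base), AI and AII repeated at 5-min intervals, cumulative 0.01–0.81 mg/kg. Peak arterial pressure rise versus control.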"}, "Rattus norvegicus [16]": {"system": "Rattus norvegicus", "test": "Activity against the bradykinin Response in anesthetized normotensive rat, administered intravenously at dose 0.010 mg/kg", "format": "functional", "conditions": "dose 0.01 mg/kg; route intravenous", "how_it_was_run": "as §5"}, "Rattus norvegicus [17]": {"system": "Rattus norvegicus", "test": "Decrease in systolic blood pressure of Spontaneous Hypertensive Rats (SHR) pretreated with hydrochlorothiazide upon oral administration at 3 mm/kg", "format": "functional, Artery", "how_it_was_run": "as §1"}, "Rattus norvegicus [18]": {"system": "Rattus norvegicus", "test": "Hypotensive activity was determined in low-sodium treated rat, dose 30 mg/kg administered orally at 5 hr", "format": "functional", "conditions": "route oral", "how_it_was_run": "(§9)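 Male CD rats, 11 weeks old, kept on a sodium-deficient diet for 3 weeks and fasted overnight, were dosed orally with aqueous solutions (5 mL/kg), water as control. Systolic pressure measured by tail cuff at the stated post-dose time. ANOVA with Duncan's test.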"}, "Rattus norvegicus [19]": {"system": "Rattus norvegicus", "test": "Percent change was determined in bradykinin depressor response in anesthetized normotensive rat, administered intravenously at dose 0.030 mg/kg", "format": "functional", "conditions": "dose 0.03 mg/kg; route intravenous", "how_it_was_run": "as §3"}, "Rattus norvegicus [20]": {"system": "Rattus norvegicus", "test": "Effect on systolic blood pressure was determined in renal hypertensive rat, administered orally at a dose 100 mg/kg", "format": "functional, Artery", "conditions": "route oral", "how_it_was_run": "as §7"}, "Rattus norvegicus [21]": {"system": "Rattus norvegicus", "test": "Effect on vasopressor response caused by angiotensin I (AI) in anesthetized normotensive rat, administered intravenously at dose 0.090 mg/kg", "format": "functional", "conditions": "dose 0.09 mg/kg; route intravenous", "how_it_was_run": "as §2"}, "Canis familiaris [22]": {"system": "Canis familiaris", "test": "Effect on pressor response of angiotensin II in conscious dog at 60-65 min, dose 1 mg/kg administered orally", "format": "functional, Canis lupus familiaris", "conditions": "route oral", "how_it_was_run": "as §4"}, "Rattus norvegicus [23]": {"system": "Rattus norvegicus", "test": "Effect on vasopressor response caused by angiotensin I (AI) in anesthetized normotensive rat, administered intravenously at dose 0.81 mg/kg", "format": "functional", "conditions": "route intravenous", "how_it_was_run": "as §2"}, "Rattus norvegicus [24]": {"system": "Rattus norvegicus", "test": "Hypotensive activity was determined in low-sodium treated rat, dose 3 mg/kg administered orally at 2 hr", "format": "functional", "conditions": "route oral", "how_it_was_run": "as §9"}, "Rattus norvegicus [25]": {"system": "Rattus norvegicus", "test": "Percent decrease in angiotensin I pressor response was measured in rat, administered intravenously at dose 0.030 mg/kg", "format": "functional", "conditions": "dose 0.03 mg/kg; route intravenous", "how_it_was_run": "as §8"}, "Rattus norvegicus [26]": {"system": "Rattus norvegicus", "test": "Hypotensive activity was determined in low-sodium treated rat, dose 10 mg/kg administered orally at 2 hr", "format": "functional", "conditions": "route oral", "how_it_was_run": "as §9"}, "Canis familiaris [27]": {"system": "Canis familiaris", "test": "Effect on pressor response of angiotensin I in conscious dog at 60-65 min, dose 2 mg/kg administered orally", "format": "functional, Canis lupus familiaris", "conditions": "route oral", "how_it_was_run": "as §4"}, "Rattus norvegicus [28]": {"system": "Rattus norvegicus", "test": "Change in heart rate was determined in renal hypertensive rat, administered orally at a dose 3 mg/kg", "format": "functional", "conditions": "route oral", "how_it_was_run": "as §7"}}}
{"smiles": "CCOC(=O)[C@H](CCc1ccccc1)N[C@@H](C)C(=O)N1C(=O)CC[C@H]1C(=O)O", "values": [{"measurement": "Heart rate", "setting": "Rattus norvegicus [1]", "value": 369, "unit": "beats min-1"}, {"measurement": "Blood pressure", "setting": "Rattus norvegicus [2]", "value": 189, "unit": "mmHg"}, {"measurement": "Response", "setting": "Rattus norvegicus [3]", "value": 39, "unit": "mmHg"}, {"measurement": "Change", "setting": "Rattus norvegicus [4]", "value": 69, "unit": "%"}, {"measurement": "Blood pressure", "setting": "Canis familiaris [5]", "value": 40, "unit": "mmHg"}, {"measurement": "Response", "setting": "Rattus norvegicus [6]", "value": -44, "unit": "mmHg"}, {"measurement": "Blood pressure", "setting": "Canis familiaris [7]", "value": 46, "unit": "mmHg"}, {"measurement": "Blood pressure", "setting": "Canis familiaris [8]", "value": 68, "unit": "mmHg"}, {"measurement": "Change", "setting": "Rattus norvegicus [9]", "value": 61, "unit": "%"}, {"measurement": "Blood pressure", "setting": "Rattus norvegicus [10]", "value": 190, "unit": "mmHg"}, {"measurement": "Blood pressure", "setting": "Canis familiaris [11]", "value": 28, "unit": "mmHg"}, {"measurement": "Change", "setting": "Rattus norvegicus [12]", "value": 22, "unit": "%"}, {"measurement": "ED50", "setting": "Rattus norvegicus [13]", "value": 0.13, "unit": "mg/kg"}, {"measurement": "Heart rate", "setting": "Rattus norvegicus [14]", "value": 454, "unit": "beats min-1"}, {"measurement": "Decrease", "setting": "Rattus norvegicus [15]", "value": 63, "unit": "%"}, {"measurement": "Response", "setting": "Rattus norvegicus [16]", "value": -58, "unit": "mmHg"}, {"measurement": "Blood pressure", "setting": "Rattus norvegicus [17]", "value": 211, "unit": "mmHg"}, {"measurement": "Activity", "setting": "Rattus norvegicus [18]", "value": 132, "unit": "mmHg"}, {"measurement": "Change", "setting": "Rattus norvegicus [19]", "value": 69, "unit": "%"}, {"measurement": "Activity", "setting": "Rattus norvegicus [20]", "value": 186, "unit": "mmHg"}, {"measurement": "Response", "setting": "Rattus norvegicus [21]", "value": 33, "unit": "mmHg"}, {"measurement": "Blood pressure", "setting": "Canis familiaris [22]", "value": 48, "unit": "mmHg"}, {"measurement": "Response", "setting": "Rattus norvegicus [23]", "value": 4, "unit": "mmHg"}, {"measurement": "Activity", "setting": "Rattus norvegicus [24]", "value": 154, "unit": "mmHg"}, {"measurement": "Decrease", "setting": "Rattus norvegicus [25]", "value": 19, "unit": "%"}, {"measurement": "Activity", "setting": "Rattus norvegicus [26]", "value": 148, "unit": "mmHg"}, {"measurement": "Blood pressure", "setting": "Canis familiaris [27]", "value": 8, "unit": "mmHg"}, {"measurement": "Heart rate", "setting": "Rattus norvegicus [28]", "value": 460, "unit": "beats min-1"}]}
